In the library only some 2.1% were active in any assay of this set; here they are far more common.
RanGTP-Impb inh = inhibitors of RanGTP-importin-beta interaction, primary screen, biochemical, FRET, CFP-Ran, YFP-importin-beta, homogeneous; AID 2216; hit rate 1.1% among 300,000; cell-free CFP-Ran/YFP-importin-beta FRET ratio; inhibition, % (test concentration not listed);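 active means more than half of the replicate wells show a fall in the fluorescence ratio signal beyond about 16%, limit read from the data, passing the limit was not always enough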;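 further: 0% = DMSO wells and 100% = Ran loaded with GDP instead of GTP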
TNF death inh = blocks TNF-alpha induced death of Jurkat FADD-/- cells; activation (protection from cell death), % at 10 µM; hit rate 0.068% among 220,000; Jurkat FADD-/- TNF necroptosis rescue, ATP luminescence, 24 h; 0 = TNF only, 100 = no-TNF cells;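 active means activation, meaning protection from cell death, of at least 50% relative to plate controls; inactive means activation below 50%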;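 further: necroptosis triggered by 40 ng/mL TNF-alpha added together with compound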
zVAD death inh = blocks zVAD induced death of L929 cells; hit rate 0.38% among 220,000; L929 zVAD necroptosis rescue, ATP luminescence, 24 h; with zVAD 60 µM; viability rescue, % at 10 µM;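 active means activation, scaled between plate controls, above about 75%, limit read from the data; inactive means activation under that limit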;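 further: 0% = zVAD with DMSO and 100% = DMSO alone without zVAD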
Hck-Nef inh = blocks Nef-activated human Hck kinase | hit rate 0.68% among 220,000 | AID 463187 | inhibition, % at 20 µM | P08631 | Recombinant Hck-YEEI plus Nef, Z-Lyte FRET kinase assay;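 active means Hck-Nef kinase inhibition above about 50%, limit read from the data; inactive means inhibition below that limit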;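 further: 0% = DMSO with Hck plus Nef and 100% = Hck alone without Nef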
Target sequence (P08631 whole entry, looked up): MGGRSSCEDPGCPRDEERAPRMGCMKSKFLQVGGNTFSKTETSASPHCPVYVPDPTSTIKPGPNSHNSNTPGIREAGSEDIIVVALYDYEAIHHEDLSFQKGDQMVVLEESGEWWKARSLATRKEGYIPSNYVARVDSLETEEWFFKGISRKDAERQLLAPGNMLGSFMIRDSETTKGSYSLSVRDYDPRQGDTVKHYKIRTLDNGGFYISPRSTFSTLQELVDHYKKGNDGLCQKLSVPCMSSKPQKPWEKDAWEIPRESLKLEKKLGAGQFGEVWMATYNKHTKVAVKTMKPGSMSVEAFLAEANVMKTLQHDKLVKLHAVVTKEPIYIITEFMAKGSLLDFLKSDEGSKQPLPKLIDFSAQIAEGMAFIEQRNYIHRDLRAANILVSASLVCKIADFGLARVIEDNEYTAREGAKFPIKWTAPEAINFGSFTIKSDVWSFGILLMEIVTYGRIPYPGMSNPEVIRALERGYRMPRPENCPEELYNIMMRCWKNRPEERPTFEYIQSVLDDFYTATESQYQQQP
Runt-CBFb FRET = blocks binding of human RUNX1 Runt domain to CBFb | AID 1496 | inhibition, % at 20 µM | Q01196+Q13951 | hit rate 0.46% among 220,000 | Cerulean-Runt/Venus-CBFb FRET ratio 530/480, 1 h;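 active means inhibition over about 50% at 20 µM in the single-dose screen, limit read from the data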;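 further: 0% = DMSO wells and 100% = excess unlabeled CBFb competitor control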
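Measured by: fluorescence energy transfer, 422 nm excitation, 530/480 nm emission; test system: Cerulean-tagged RUNX1 Runt domain (FRET donor) fusion protein; buffer or medium: Tris pH 7.5 buffer with BSA; compound: one dose, 20 µM compound, 1% DMSO; times: two 1 h room-temperature incubations shielded from light; benchmarks: unlabeled CBFb 5 µM, positive control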
Runt-SMMHC FRET = inhibitors of human RUNX1 Runt domain binding to CBFb-SMMHC | Q01196+Q13951 | Cerulean-Runt/Venus-CBFb-SMMHC FRET ratio 530/480, 1 h | inhibition, % at 20 µM | hit rate 0.74% among 220,000 | AID 1434;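 active means mean inhibition across duplicate retests at 20 µM reaching about 50%, limit read from the data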;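 further: 0% = DMSO wells and 100% = wells with excess untagged CBFb-SMMHC; inhibitors lower the FRET ratio by blocking Runt binding to CBFb-SMMHC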
YIC counter = counter-screen for RanGTP-importin-beta inhibitors: YIC FRET probe; shares compounds with RanGTP-Impb inh; Purified YIC probe, intramolecular FRET ratio YFP/CFP; IC50, µM; hit rate 40% among 1,000; AID 435026;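 active means fitted half-maximal inhibitory concentration no more than tenfold above the top dose tested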
Hck Nef conf = confirmation of Hck-Nef kinase inhibitors. Recombinant Hck-YEEI:Nef, Z-Lyte FRET kinase assay. hit rate 28% among 1,300. calls only at 10 µM. shares compounds with Hck-Nef inh;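 active means average inhibition of at least 50%, with Z-scores no higher than 3 in both the phospho-tyrosine peptide and fluorescence counterscreens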
* = called active by the depositor; i = inactive; ? = inconclusive; · = no result shown; + = active, no number.

SMILES | RanGTP-Impb inh | TNF death inh | zVAD death inh | Hck-Nef inh | Runt-CBFb FRET | Runt-SMMHC FRET | YIC counter | others
Cc1ccc(C)c(CN2CCC(CNC(=O)Nc3ccc(F)c(Cl)c3)CC2)c1 | -2 | · | · | · | · | · | ·
C=CCn1c(SCC(=O)Nc2sccc2C(N)=O)nc2ccccc2c1=O | 19* | 2 | -1 | -21 | -1 | 0 | >50
N#C/C(=C\c1ccc(-c2ccc(F)cc2)o1)C(=O)Nc1nc(-c2cccs2)cs1 | 19* | 1 | 1 | 20 | -9 | -32 | >50
Cn1nnnc1SCC(=O)Nc1cc(C(C)(C)C)nn1-c1ccccc1 | 4 | 1 | 1 | 0 | 2 | 2 | ·
CCc1cc(=O)oc2c(CN3CCN(C)CC3)c(O)c(Cl)cc12 | 32* | -1 | 0 | 163* | 100* | 91* | 33*
CCOC(=O)C1=C(N)Oc2ccc3ccccc3c2C1c1ccc(O)c(OC)c1 (stereo unspecified) | 29* | · | · | · | · | · | >50
Cc1nnsc1C(=O)NNc1ccc(Cl)cc1 | 1 | 11 | 1 | 5 | 0 | -6 | ·
CC(=O)Nc1nc(Cn2nnc(-c3ccc4c(c3)OCO4)n2)nc(N(C)C)n1 | 0 | -3 | 2 | -4 | · | 0 | ·
CCc1c(C)c2cc(Cl)c(O)c(CN(CC)CC)c2oc1=O | 26* | -2 | 1 | 115* | 95* | 65* | 27*
CCN1CCc2c(sc(NC(=O)C3COc4ccccc4O3)c2C(N)=O)C1 (stereo unspecified) | 153* | · | · | · | · | · | ·
O=C1NN(c2ccccc2)C(=O)/C1=C/c1coc2ccccc2c1=O | -2 | 2 | 0 | 88* | -2 | -1 | · | Hck Nef conf=+
CC(C)(C)n1cnc2cc(NCc3ccc(Br)cc3)ccc21 | 23* | · | · | · | · | · | >50
CC1CSc2ccccc2NC1=S (stereo unspecified) | -3 | -3 | 0 | 4 | -8 | -6 | ·
Cc1sc(NC(=O)c2ccccc2)c(C#N)c1-c1ccccc1 | 39* | 2 | 1 | -1 | 2 | 2 | >50
Cc1ccc(S(=O)(=O)CC(=O)N(CCCN(C)C)c2nc3ccc(C)cc3s2)cc1 | 21* | · | · | · | · | · | >50
C=CCNC(=O)c1c(Br)cnn1-c1ccc(C)cc1 | ? | 1 | 0 | -12 | -2 | -2 | ·
COc1ccc(C)cc1NC(=O)CCS(=O)(=O)c1ccc2c(c1)oc(=O)n2C | -4 | · | · | · | · | · | ·
CC1(C)CC(=O)C=C(NNC(=O)C2CCCCC2)C1 | 19* | 0 | 0 | 1 | -4 | -1 | >50
Cc1ccccc1-n1c(=O)cc(N2CCC3(CC2)OCCO3)[nH]c1=O | 33* | -1 | -1 | 6 | -1 | 1 | >50
O=c1ccc(-c2ccc(S(=O)(=O)NCC3CCN(Cc4ccccc4F)CC3)s2)n[nH]1 | 0 | · | · | · | · | · | ·
COCCNC(=O)CCN1N=C(c2ccccc2)CCC1=O | 4 | · | · | · | · | · | ·
Cc1nc2[nH]c(=O)c3c(n2n1)NC1=C(C(=O)CC(C)(C)C1)C3c1ccccc1 (stereo unspecified) | 49* | 0 | 1 | 2 | 78* | 136* | 4.3*
CC(=O)N1CCc2c(sc(NC(=O)CCS(=O)(=O)c3ccccc3)c2C(N)=O)C1 | 7 | · | · | · | · | · | ·
CCN(CC)C(=O)C(=O)N/N=C/c1ccc(F)cc1 | 1 | 1 | 14 | 16 | 1 | 3 | ·
COc1ccc(CC(=O)NCc2n[nH]c(=S)n2-c2ccccc2OC)cc1 | -1 | 1 | 3 | 19 | 0 | 6 | ·
SMILES | RanGTP-Impb inh | TNF death inh | zVAD death inh | Hck-Nef inh | Runt-CBFb FRET | Runt-SMMHC FRET | YIC counter | others
CC1=Nc2ccccc2/C1=C\c1nc(-c2ccc(F)cc2)oc1O | 22* | 1 | 0 | 2 | -18 | -3 | >26
O=C1c2cnc3nc(SCc4ccc(Cl)cc4)nn3c2CC2c3ccccc3CCN12 (stereo unspecified) | 3 | -1 | 1 | 7 | 0 | 40 | ·
CCOc1ccc(NC(=O)Nc2cccnc2)cc1 | ? | -6 | 0 | 10 | -3 | -3 | ·
Cc1cc(NC(=O)c2ccc(S(=O)(=O)N3CCc4ccccc43)cc2)no1 | ? | 2 | 1 | 52* | -7 | -5 | · | Hck Nef conf=i
CC1CCC(C(=O)NC(C(=O)NCc2cccnc2)C(C)C)CC1 (stereo unspecified) | 4 | 0 | 0 | 4 | 3 | -2 | ·
COc1ccc(OC)c(N2C(=NC(=O)C3CCCCC3)SC3CS(=O)(=O)CC32)c1 (stereo unspecified) | 2 | · | · | · | · | · | ·
CCc1ccc(C(=O)NNC(=O)CN2C(=O)NC(CC)(c3ccccc3)C2=O)cc1 (stereo unspecified) | 0 | · | · | · | · | · | ·
COC(=O)c1ccc(C)c(NC(=O)COC(=O)C2CC3CCCC(C2)C3=O)c1 (stereo unspecified) | 6 | · | · | · | · | · | ·
Oc1cccc(Nc2nc(O)c(/C=C3\C=Nc4ccccc43)s2)c1 | · | 4 | 36 | 88* | -40 | -114 | · | Hck Nef conf=+
O=C1NCCN1Cc1ccccc1 | -2 | 1 | 1 | 0 | 0 | 3 | ·
COc1cccc(-c2cc(C(=O)NC3CC3)c3ccccc3n2)c1 | 19* | · | · | · | · | · | >50
Cc1cc(C(=O)N2CCc3c([nH]c4ccccc34)C2c2c(F)cccc2Cl)no1 (stereo unspecified) | 27* | -1 | -1 | 2 | 1 | 2 | >50
Cc1cccc(NC(=O)c2cc3c(=O)n4ccccc4nc3n(CC(C)C)c2=N)c1 | 2 | 2 | -1 | 36 | 3 | 9 | ·
Cc1ccccc1Cn1nnc(-c2cccc(C(=O)O)c2)n1 | 16* | -1 | 1 | 0 | 0 | -2 | >50
COCCOC(=O)C1=C(C)NC(=O)NC1c1cccc2ccccc12 (stereo unspecified) | 22* | · | · | · | · | · | >50
Cc1ccc(Nc2cc(C)nn2-c2nc(C)cc(C)n2)cc1 | 24* | -3 | 0 | -1 | -1 | -2 | >50
COc1ccc(N2CCN(S(=O)(=O)c3ccc(OC)c(C(=O)N4CCCC4)c3)CC2)cc1 | 2 | · | · | · | · | · | ·
Cc1cc(C)c(C2=CC(c3ccccc3)n3ncnc3N2)cc1C (stereo unspecified) | 18* | · | · | · | · | · | 30*
CCOC(=O)c1c(NC(=O)c2cccs2)sc2c1CCN(C(=O)OCC)C2 | -3 | -3 | 0 | 2 | -2 | 1 | ·
CCOC(=O)COc1ccccc1/C=C\[N+](=O)[O-] | 2 | 1 | 2 | 3 | 12 | 1 | ·
O=C(c1ccc(F)cc1)c1cc2ccc(O)cc2oc1=O | 37* | · | · | · | · | · | 13*
